# In PubChem BioAssay AID1385 (PCMD, 2008):
# About 170 (0.085%) of roughly 200,000 compounds were called active. This is one part of a sample in which actives are shown more often than they occur. Values without a mark were called inactive.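 Rule for the calls: active = inhibition above 40% at the single screening dose; inactive = the rest.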
# Biological target: DNA repair protein RAD51 homolog 1 (Homo sapiens) (UniProt Q06609)
# Experiment: blockers of RAD51-mediated homologous recombination – biochemical, fluorescence, primary screen (AID 1385);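 note: 0% = DMSO control wells and 100% = blanks with heterologous ssDNA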
# Conditions: hRad51 DNA strand exchange, fluorescence dequenching; at 10 µM; hits give high values
# Method in brief: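 System: human Rad51 nucleoprotein filaments preassembled on unlabelled ssDNA. Reagent: labelled 47-mer dsDNA for strand exchange. Schedule: 30-min compound preincubation and 15-min exchange, both room temperature. Measured by: FRET fluorescence dequenching, excitation 485 nm, emission 520 nm. Read-out: Fluorescence-based percent inhibition, control- and blank-normalised. Benchmarks: plate controls and plate blanks.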
# DNA repair protein RAD51 homolog 1 (Homo sapiens), sequence (Q06609 whole entry, looked up): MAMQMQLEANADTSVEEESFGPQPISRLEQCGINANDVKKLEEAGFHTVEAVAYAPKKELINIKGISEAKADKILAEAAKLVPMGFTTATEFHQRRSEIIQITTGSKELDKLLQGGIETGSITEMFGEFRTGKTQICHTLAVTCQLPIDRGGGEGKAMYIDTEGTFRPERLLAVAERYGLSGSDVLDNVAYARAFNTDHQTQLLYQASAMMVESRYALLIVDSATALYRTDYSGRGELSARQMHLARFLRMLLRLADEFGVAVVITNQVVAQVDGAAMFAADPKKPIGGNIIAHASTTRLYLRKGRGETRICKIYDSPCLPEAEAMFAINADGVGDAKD
row,SMILES,inhibition
1,CCNc1nc(NCC)nc(N/N=C/c2ccc(O)c(OC)c2)n1,5.6%
2,COCCn1c(SCC(=O)c2[nH]c(C)c(C(C)=O)c2C)nc2ccccc2c1=O,-4.09%
3,Cc1cc(N2CCN(c3ccccc3)CC2)nc(N2CCOCC2)n1,26.8%
4,O=C1[C@@H]2C(c3cccnc3)=NO[C@@H]2C(=O)N1c1ccc(Cl)cc1Cl,-42%
5,Cc1ccsc1/C=N/NC(=O)Cc1cc(=O)[nH][nH]1,16.7%
6,COc1ccc(Cn2c(O)c(/C=C3/C=CC=N3)c(=O)[nH]c2=O)cc1,-6.92%
7,Cc1ncn2cc(-c3ccc(Cl)cc3Cl)[nH]c(=O)c12,-9.91%
8,CC1Cc2ccccc2N1CC(=O)Nc1ccc(S(N)(=O)=O)cc1 (stereo not given),-6.22%
9,COc1cccc(C(=O)Nc2ccc(NC(=O)c3ccco3)cn2)c1,-3.19%
10,CCOc1cc2c(Cl)ncnc2c(OCC)c1OCC,-5.3%
11,CCC(CC)c1nnc(NS(=O)(=O)Cc2ccccc2)s1,84.4% (active)
12,CC1(C)C2CC[C@]3(C)C(CC=C4[C@@H]5C[C@@](C)(CO)CC[C@]5(C(=O)O)CC[C@]43C)[C@@]2(C)CC[C@@H]1O (stereo not given in full),6.09%
13,O=C(CCNc1n[nH]c(=O)[nH]c1=O)N/N=C\c1ccc(Br)cc1,-0.51%
14,COC(=O)c1sccc1NC(=O)CC1C(=O)NCCN1C(=O)Nc1ccc(F)cc1F (stereo not given),1.89%
15,Cc1ccc(NC(=O)/C(=C/c2ccc([N+](=O)[O-])cc2)NC(=O)c2ccccc2)cc1,-17.5%
16,CN(C)S(=O)(=O)c1ccc(Cl)c(NC(=O)COC(=O)CC(NC(N)=O)c2ccc(Cl)cc2)c1 (stereo not given),-44.1%
17,COC(=O)[C@H](Cc1ccccc1)NC(=O)Nc1ccc(OC)cc1,7.38%
18,O=[N+]([O-])c1cc([N+](=O)[O-])c2cccnc2c1O,5.92%
19,O=[N+]([O-])C(=c1ccc2c(c1)N1C3=C(CCCC3)CC3CCCCC31N=2)[N+](=O)[O-] (stereo not given),-20.4%
20,COc1ccc(/C=N/n2nnnc2N)cc1OC,-13.6%
21,COC(=O)C1=C[C@@H](C(=O)OC)[C@@H]2C3=C(C(=O)[C@]2(C)NC(=O)c2ccccc2)[C@H](C)n2c(=O)n(C)c(=O)n2[C@@H]3C1,-1.64%
22,O=S(=O)(Nc1ccc(Cl)cn1)c1cnc(Cl)c(Br)c1,12%
23,COc1ccccc1Cn1c(CO)nc2ccccc21,-28.4%
24,O=[N+]([O-])c1ccc2c(c1)C(O)n1nc(-c3ccccc3)nc1S2 (stereo not given),0.18%

row,SMILES,inhibition
1,CCSC1=NCCN1C(=O)c1ccc(S(=O)(=O)N(CC)CC)cc1,40.5% (active)
2,CC(=O)N/C(=C\c1ccc(F)cc1)C(=O)NC(Cc1ccccc1)C(=O)O (stereo not given),5.67%
3,O=C1N[C@H](Cc2ccccc2)C(=O)N[C@H]1Cc1cn(S(=O)(=O)c2ccccc2)c2ccccc12,-3.92%
4,Cc1cccn2c(CNCC(C)Oc3cccnc3)c(C(=O)N3CCOCC3)nc12 (stereo not given),-2.58%
5,NCC(=O)c1cccc2ccc[n+]([O-])c12,-0.26%
6,COc1ccc(CCNC2=CC(=O)CC(C)(C)C2)cc1,3.57%
7,CCOC(=O)c1ccc(S(=O)(=O)N(CCO)Cc2cc3cc(OC)c(OC)cc3[nH]c2=O)cc1,-11%
8,CCOC(=O)c1c(N)sc2c1CCCC2=O,10.5%
9,O=C1N=C(N2CCc3ccccc3C2)S/C1=C\c1ccc(O)cc1,-11.2%
10,COc1ccc2nc(NC(=O)NC3CCCCC3)sc2c1,-16.2%
11,COc1ccc(CCNC2=C(Cl)C(=O)N(Cc3ccccc3)C2=O)cc1OC,8.51%
12,Cc1ccc(C(=O)COc2cccc(NC(=O)c3ccco3)c2)cc1,89.3% (active)
13,CC(C)(C)n1cnnc1Sc1ccc([N+](=O)[O-])cn1,25.8%
14,O=C(N/N=C/c1ccco1)c1csc2c1CCCC2,7.09%
15,O=C(Cn1cnc2ccccc2c1=O)Nc1cccc(S(=O)(=O)N2CCCCC2)c1,11.5%
16,CC(O)c1nc2c(c(=O)n(C)c(=O)n2C)n1C (stereo not given),-23.8%
17,CC(=O)c1ccc(NC(=O)C2CC(=O)Nc3nc4ccccc4n32)cc1 (stereo not given),-1.17%
18,COc1ccc(CN2CCOC2=O)cc1OC,-3.27%
19,O=C(NC1C2CC3CC(C2)CC1C3)c1ccc(N2CCNCC2)c([N+](=O)[O-])c1 (stereo not given),-5.43%
20,COc1ccc(CCn2ccc(O)c(Cc3ccc(Cl)cc3Cl)c2=O)cc1OC,43.6% (active)
21,Cc1ccc(N2C(=O)CN=C2Nc2nc(C)cc(C)n2)cc1,7.92%
22,Cc1ccc(C(=O)NNC2=Nc3cc([N+](=O)[O-])ccc3OC2)cc1,3.01%
23,Cc1nnc(Nc2ccccc2F)s1,21.3%
24,COc1ccccc1-n1cn[nH]c1=S,26.3%

row,SMILES,inhibition
1,NNC(=O)c1cccc(COCC(F)(F)C(F)F)c1,8.15%
2,CCn1c(SCC(=O)N/N=C/c2ccccc2OCC(=O)O)nnc1-c1ccc(C(C)(C)C)cc1,8.66%
3,C/C=C/C(=O)Nc1ccc(N2CCN(c3ccc(C(F)(F)F)cn3)CC2)nc1,19.9%
4,COC(=O)c1ccc(COc2cc([N+](=O)[O-])cc3cccnc23)cc1,-2.29%
5,CCC(CC)c1nnc(NC(=O)c2nn(C)c(=O)c3ccccc23)s1,6.66%
6,Cc1cc(C)nc(Nc2n[nH]c(-c3ccccc3N)n2)n1,22.9%
7,O=C(CCc1ccccc1)NNc1ccc(F)cc1,4.26%
8,Cc1ccc(CNC(=O)c2ccc3c(c2)S(=O)(=O)c2ccccc2C3=O)cc1,3.71%
9,Cc1ccc(NC(=O)C/C(N)=N/O)cc1Cl,-4.43%
10,Cn1c(=O)c2c(-c3cccc(Br)c3)c(C#N)c(N)nc2n(C)c1=O,4.26%
11,CC(C)c1cc(CN2CCOCC2)cc(C(C)C)c1O,-12.3%
12,NC(=O)c1ccc(-c2csnn2)cc1,9.52%
13,COc1cc(N2C(=O)CC3(CCCC3)CC2=O)cc(OC)c1OC,-3.47%
14,CCOc1cc(NC(=O)c2ccccn2)c(OCC)cc1NC(=O)c1ccc(OC)cc1,0.44%
15,O=C(O)c1ccc(/C=N/Nc2nc(N3CCCCC3)nc(N3CCCCC3)n2)cc1,8.17%
16,CC(NCc1ccccc1OC1CCCC1)c1ccccc1 (stereo not given),15.6%
17,Cc1cc(-c2nc(C)c(-c3nnc(SCC(=O)Nc4ccccc4)n3C)s2)no1,-5%
18,CCCOc1ccc(Cl)cc1Nc1nc(NCCO)nc(N2CCCC2)n1,6.75%
19,O=[N+]([O-])c1ccc(N/N=C/c2ccccc2)cc1,-5.09%
20,OCC[C@H]1C[C@H](O)[C@@H](O)[C@]2(CCCCO2)O1,-1.38%
21,O=C(Nc1nc2ccc([N+](=O)[O-])cc2s1)c1ccncc1,6.33%
22,O=S(=O)(c1cccc(-c2nnc3n2CCCCC3)c1)N1CCOCC1,6.72%
23,COc1ccccc1/C=C/C=N/NC(=O)CN1CCN(Cc2ccccc2)CC1,-30.5%
24,CC1(C)CC(=O)C=C(Nc2ccccc2)C1,8.69%

row,SMILES,inhibition
1,COc1ccccc1-c1c(C#N)c(N)nc2c1CCC2,-0.29%
2,Cc1nc(-c2ccccc2)sc1-c1nnc(C2CC2)o1,13.8%
3,O=C(Nc1ccccc1)C1CC(=O)n2c(nc3ccccc32)N1 (stereo not given),1.59%
4,CCCc1ccc(C(=O)[C@@H]2[C@@H](C(C)=O)N3c4ccc(F)cc4C=C[C@@H]3[C@@]23C(=O)Nc2ccccc23)cc1,10.1%
5,C/C(CC(=O)NC(C)c1ccccc1)=N\NC(N)=S (stereo not given),21.4%
6,CNC(=S)NNC(=O)c1oc2nc(-c3ccccc3)cc(-c3ccco3)c2c1N,-38.4%
7,Nc1c(Cl)cc(S(N)(=O)=O)cc1S(N)(=O)=O,3.22%
8,NS(=O)(=O)c1ccc(CNC(=O)c2cnccn2)cc1,7.99%
9,CC1CN(c2nc(Nc3ccccc3)nc(N)c2[N+](=O)[O-])CC(C)O1 (stereo not given),-23.5%
10,C=CCN1CC(C)/C(=N\O)CC1C (stereo not given),-1.92%
11,Nc1scc[n+]1Cc1cccc2cccnc12,9.86%
12,Fc1ccccc1/C=N/n1c(-c2cccnc2)n[nH]c1=S,5.39%
13,Cn1nccc1NS(=O)(=O)c1ccc(F)cc1,-8.74%
14,O=C(NNC(=O)c1csc(-c2cccnc2)n1)Nc1ccc(Cl)cc1,-5.17%
15,Nc1c(N(CCO)C(=O)C2CCCCC2)c(=O)[nH]c(=O)n1Cc1ccccc1,-7.08%
16,O=C(c1ccc(F)cc1)n1c(=S)nc2ccccn21,15.3%
17,Nc1ccccc1C(=O)NC1CCCCNC1=O (stereo not given),11.6%
18,Cc1cccc(N2CCN(Cc3nc(C4CC4)no3)CC2)n1,-8.44%
19,S=C(NCCc1ccccc1)Nc1ccccc1,15.1%
20,CC(=O)OCCOCn1cnn2c(=O)c(Br)c(C)nc12,1.73%
21,Cc1cc(Nc2ccc(N3CCOCC3)cc2)c2cccc(C)c2n1,15.5%
22,Fc1ccc(-c2csc(-c3ccc(C4SCCS4)cc3)n2)cc1F,1.29%
23,Cc1ccc(-c2csc(-c3cc(C)on3)n2)cc1,9.91%
